pIC50: −log10 of the molar value.
What was measured:
A-431 = experiment: Cytotoxicity against human A431 cells after 48 hrs by MTT assay; format: functional, cell-based; details: A-431, 48 h
Procedure, shortened: (§1)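 Cells in DMEM with 10% FBS were plated at 2 × 10^4 per well and left overnight, then treated for 48 h at 0.6–20 µM (six concentrations) from 10 mM DMSO stocks. MTT was added for 2 h, and formazan was dissolved in DMSO and read at 570 nm. Viability was expressed as % of control, with IC50 taken from dose-response curves. Results are mean ± SD of three independent experiments.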

HeLa = experiment: Cytotoxicity against human HeLa cells after 48 hrs by MTT assay; format: functional, cell-based; procedure, shortened: as §1
MCF7 = experiment: Cytotoxicity against human MCF7 cells after 48 hrs by MTT assay; format: functional, cell-based; details: MCF7, 48 h; procedure, shortened: as §1
MDA-MB-231 = experiment: Cytotoxicity against human MDA-MB-231 cells after 48 hrs by MTT assay; format: functional, cell-based; details: MDA-MB-231, 48 h; procedure, shortened: as §1
A549 = experiment: Cytotoxicity against human A549 cells after 48 hrs by MTT assay; format: functional, cell-based; details: A549, 48 h
SK-OV-3 = experiment: Cytotoxicity against human SKOV3 cells after 48 hrs by MTT assay; format: functional, cell-based; details: SK-OV-3, 48 h; procedure, shortened: as §1
HaCaT = experiment: Cytotoxicity against human HaCaT cells after 48 hrs by MTT assay; format: cell-based; procedure, shortened: as §1
[1] = Cytotoxicity against human CCD39Lu cells after 48 hrs by MTT assay; format: cell-based; procedure, shortened: as §1
[2] = Inhibition of porcine tubulin polymerization after 1 hr by spectrophotometric analysis; parameters: species or system Sus scrofa
Procedure, shortened: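 Polymerization was started by shifting from 4 °C to 37 °C, and absorbance was followed at 37 °C for 60 min. The vehicle served as control.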

| Compound | pIC50 (A-431) | pIC50 (HeLa) | pIC50 (MCF7) | pIC50 (MDA-MB-231) | pIC50 (A549) | pIC50 (SK-OV-3) | pIC50 (HaCaT) | pIC50 [1] | pIC50 [2] |
| --- | --- | --- | --- | --- | --- | --- | --- | --- | --- |
| COc1ccc(-c2ocnc2-c2cc(OC)c(OC)c(OC)c2)cc1S | 5.91 | 5.35 | 5.68 | 5.54 | < 4.70 | 5.50 | 5.89 | < 4.70 | 5.53 |
| COc1ccc(-c2c(-c3cc(Br)c(OC)c(OC)c3)ncn2C)cc1SC | < 4.70 | < 4.70 | 5.28 | < 4.70 | < 4.70 | < 4.70 | < 4.70 | < 4.70 | < 5.00 |
| COc1cc(-c2ncn(C)c2-c2ccccc2SC)cc(OC)c1OC | < 4.70 | < 4.70 | 5.64 | < 4.70 | < 4.70 | < 4.70 | < 4.70 | < 4.70 | < 5.00 |
| COc1cc(-c2ocnc2-c2cc(OC)c(OC)c(OC)c2)ccc1SC | 6.37 | 6.19 | 6.22 | 6.07 | < 4.70 | 5.83 | 6.37 | < 4.70 | 5.79 |
| COc1ccc(-c2ocnc2-c2cc(Br)c(OC)c(OC)c2)cc1OC | 4.91 | 7.15 | 5.21 | 5.11 | 6.30 | 6.59 | 5.00 | < 4.70 | 5.32 |
| COc1cc(-c2ncoc2-c2cc(Br)c(SC)c(OC)c2)cc(OC)c1OC | < 4.70 | < 4.70 | 5.85 | 4.75 | < 4.70 | < 4.70 | 4.78 | < 4.70 | < 5.00 |
| COc1ccc(-c2c(-c3cc(OC)c(SC)c(OC)c3)ncn2C)cc1O | 6.37 | 6.41 | 5.79 | 6.41 | < 4.70 | 5.76 | 6.30 | < 4.70 | 5.18 |
| COc1cc(-c2ocnc2-c2cc(Br)c(OC)c(OC)c2)ccc1SC | 6.39 | 6.36 | 5.61 | 6.12 | < 4.70 | 5.99 | 6.59 | < 4.70 | 5.81 |
| COc1cc(/C(=C\c2ccccc2SC)C(=O)O)cc(OC)c1OC | < 4.70 | < 4.70 | 5.74 | < 4.70 | < 4.70 | < 4.70 | < 4.70 | < 4.70 | < 5.00 |
| COc1cc(/C=C\c2ccccc2SC)cc(OC)c1OC | 5.09 | 4.93 | 5.63 | 4.85 | < 4.70 | 4.85 | 4.89 | < 4.70 | < 5.00 |
| COc1cc(-c2c(-c3cc(Br)c(OC)c(OC)c3)ncn2C)ccc1SC | 4.87 | < 4.70 | 5.66 | 4.81 | < 4.70 | < 4.70 | < 4.70 | 4.72 | < 5.00 |
| COc1cc(/C=C\c2cccc(OC)c2SC)cc(OC)c1OC | 5.44 | 5.21 | 6.19 | 4.93 | < 4.70 | 4.84 | 5.02 | < 4.70 | < 5.00 |
| COc1cc(-c2ncn(C)c2-c2cc(Br)c(SC)c(OC)c2)cc(OC)c1OC | 4.78 | 5.09 | 5.60 | < 4.70 | < 4.70 | < 4.70 | < 4.70 | 5.21 | < 5.00 |
| COc1cc(-c2ncoc2-c2ccccc2SC)cc(OC)c1OC | < 4.70 | 5.13 | 5.84 | < 4.70 | < 4.70 | < 4.70 | < 4.70 | < 4.70 | 6.07 |
| COc1cc(/C(=C\c2cccc(OC)c2SC)C(=O)O)cc(OC)c1OC | < 4.70 | < 4.70 | 6.02 | < 4.70 | < 4.70 | < 4.70 | < 4.70 | < 4.70 | < 5.00 |
